Screens as filed in PubChem BioAssay.
Rows were chosen to be rich in hits. Some 1.9% of all compounds tested hit in one or more screens of this group.
UHRF1 MBD2 ctr: UHRF1 methyl-DNA binding inhibition; Q96T88; UHRF1 binding to methylated oligo, TR-FRET; inhibition, % at 4.4 µM; 0.75% of 370,000 active; AID 687016; in the data active = inhibition above about 21%;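 also: UHRF1 SRA domain binding a hemimethylated CpG hairpin DNA probe; 0% = median of test compound wells and 100% = reference inhibitor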
MBD2 DNA inh: blocks human MBD2 binding to methylated DNA; Q9UBB5; TR-FRET, MBD2 binding to methylated oligonucleotide; inhibition, % at 4.4 µM; 0.31% of 370,000 active; AID 686964; in the data active = inhibition above about 13%
Target sequence (Q9UBB5 whole entry, looked up): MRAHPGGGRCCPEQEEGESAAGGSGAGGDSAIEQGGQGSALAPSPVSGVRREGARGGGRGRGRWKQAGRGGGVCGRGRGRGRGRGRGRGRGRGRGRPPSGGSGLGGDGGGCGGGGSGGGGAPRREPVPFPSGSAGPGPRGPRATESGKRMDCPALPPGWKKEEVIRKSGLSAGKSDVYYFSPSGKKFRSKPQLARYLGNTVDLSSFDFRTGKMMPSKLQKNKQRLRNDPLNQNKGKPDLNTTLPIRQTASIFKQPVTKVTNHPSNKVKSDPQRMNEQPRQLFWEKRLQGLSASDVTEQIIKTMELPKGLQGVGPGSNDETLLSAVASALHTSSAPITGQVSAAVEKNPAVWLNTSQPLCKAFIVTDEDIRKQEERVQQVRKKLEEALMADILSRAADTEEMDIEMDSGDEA
TDP2 inh: TDP2 (human) inhibition, absorbance primary screen | O95551 | recombinant TDP2, T5PNP hydrolysis, p-nitrophenol absorbance 415 nm | inhibition, % at 12.8 µM | 0.34% of 370,000 active | AID 720702;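 active = inhibition above the mean of all tested compounds plus 3 SD, set per campaign, cut at about 25% in these data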;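 also: 0% = DMSO with enzyme and 100% = buffer with substrate but no TDP2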
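Incubation: 2 h at 37 °C; Test system: recombinant human TDP2; Quantity: enzyme 120 nM; Read-out basis: percent inhibition; Medium: 50 mM Tris-HCl pH 7.5 with Mg2+, KCl, DTT, BSA; Repeats: single replicate; Compound: 12.8 µM single point, 1% DMSO; Signal: epi absorbance; Reagent: 5 mM T5PNP chromogenic substrate; Benchmarks: no-enzyme high, DMSO-plus-enzyme low.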
Casp6 inh: inhibitors of human caspase-6; P55212; purified caspase-6, Z-VEID-R110 cleavage fluorescence; inhibition, % at 12.5 µM; 0.53% of 350,000 active;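 active = mean inhibition across replicates at least about 35%, with every replicate also reaching that limit, limit read from the data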;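 also: 0% = median of neutral control wells and 100% = no fluorescence left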
NSD2 inh: NSD2 (human) methyltransferase inhibition | NSD2 peptide methylation, AlphaScreen, 120 min | inhibition, % at 12.5 µM | 0.54% of 310,000 active | AID 743445; in the data active = inhibition above about 50%
LEDGF integ inh: blocks HIV-1 LEDGF/p75-dependent DNA integration; TR-FRET IN-LEDGF/p75 DNA integration, Eu/Cy5; 0.64% of 370,000 active; inhibition, % at 3.7 µM;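 active = inhibition above the screen-wide mean plus 3 SD, cut at about 13% in these data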;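 also: signal is the Cy5 over europium emission ratio at 671 and 618 nm; 0% = plate median of compound wells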
Alpha artifact: AlphaScreen assay artifact in NSD2 counter-screen. AlphaScreen artifact counterscreen, preloaded methylated H4 peptide. AC35, µM (top dose mostly 10 µM), inactives show at the highest dose activity change, negative = signal loss. shares compounds with NSD2 inh. 9.4% of 1,500 active. AID 1053174; call rule not given here
An asterisk follows results filed as active; nt = no result given.

SMILES	UHRF1 MBD2 ctr	MBD2 DNA inh	TDP2 inh	Casp6 inh	NSD2 inh	LEDGF integ inh	Alpha artifact
CCCCN(CC)CCNC(=O)c1cc2c(-c3ccccc3F)nn(C)c2s1	0	1	-7	-2	86*	-4	-4%
O=C1CCCC2=C1C(c1ccc(O)c(O)c1)c1c(ccc3ncccc13)N2 (configuration not stated)	0	1	0	62*	77*	1	0%
Cc1c(C(=O)O)cccc1[N+](=O)[O-]	1	4	5	0	nt	2	nt
Cc1ccc(CC(=O)Nc2nncs2)cc1	3	4	-8	nt	57*	-7	2%
COCC#Cc1cnc2c(c1)C(=O)N([C@@H](C)CO)C[C@H](C)[C@@H](CN(C)C)O2	nt	nt	nt	3	nt	nt	nt
COc1ccc(CCC(=O)Nc2ccc(S(=O)(=O)Nc3nccc(C)n3)cc2)cc1	-2	-4	8	58*	76*	-1	5%
C[C@@H]1CN([C@@H](C)CO)S(=O)(=O)c2ccc(C3=CCCC3)cc2O[C@@H]1CN(C)Cc1cncnc1	nt	nt	nt	0	nt	nt	nt
Nc1nc(-c2ccco2)cs1	3	4	9	nt	1	6	nt
Fc1ccccc1NC(=S)Nc1cccc2cnccc12	-1	-2	5	27	99*	-7	-4%
Cc1ccc(C)c(NC(=S)Nc2cccc3cnccc23)c1	-4	-6	7	20	98*	0	-6%
COc1ccc(S(=O)(=O)N(C)C[C@H]2Oc3cc(-c4ccccc4OC)ccc3S(=O)(=O)N([C@H](C)CO)C[C@@H]2C)cc1	nt	nt	nt	0	nt	nt	nt
COc1cc(OC)nc(NC2OC(=O)c3ccccc32)n1 (configuration not stated)	0	0	-5	nt	104*	-2	4%
CCOC(=O)Cn1ncc(-c2ccccc2)c1N	2	1	-1	nt	128*	-1	-1%
Cc1cc(NC(=O)CCc2ccccc2)c([N+](=O)[O-])cc1C	0	4	14	nt	7	-3	nt
CCNc1ccccc(C(=O)/C=C/c2ccc3c(c2)OCO3)c1=O	-4	1	5	nt	66*	9	-5%
O=C(CSc1nccn1-c1ccc(F)cc1)NCc1ccc(F)cc1	1	-4	0	2	50*	3	-12%
CCCN(C)C[C@@H]1Oc2cc(C#Cc3ccccc3F)ccc2S(=O)(=O)N([C@@H](C)CO)C[C@@H]1C	nt	nt	nt	1	nt	nt	nt
Cc1nn2c3ccccc3n(CCN3CCCCC3)c2nc1=O	0	8	-11	nt	110*	4	-5%
COc1ccc(/C=C/C(=O)OCC(=O)NCC2CCCO2)cc1 (configuration not stated)	-4	-2	-5	1	54*	-3	2%
CCOc1ccc(N2CC(C(=O)NCCc3c[nH]c4ccc(OC)cc34)CC2=O)cc1 (configuration not stated)	1	-2	3	0	88*	1	-3%
CC(NC(=O)CN1c2cccc3cccc(c23)S1(=O)=O)c1ccccc1 (configuration not stated)	-2	-4	-4	8	46	-6	nt
O=C(CN1CCOCC1)N1CCCCN2[C@H](CO)[C@H](c3ccc(C#Cc4ccccc4F)cc3)[C@H]2C1	nt	nt	nt	-1	nt	nt	nt
Nc1nc(O)c(Sc2ccccc2[N+](=O)[O-])c(=O)[nH]1	4	0	-14	8	54*	-3	-6%
CCC(=O)N(CC)C[C@H]1[C@H](c2ccc(-c3ccccc3)cc2)[C@@H](CO)N1C(C)=O	nt	nt	nt	1	nt	nt	nt
CN(C)CC(=O)N1[C@H](C#N)[C@@H](c2ccc(/C=C/c3ccccc3)cc2)[C@H]1CO	nt	nt	nt	-1	nt	nt	nt
COc1cc(OC)cc(-c2nnc(NC(=O)CCS(=O)(=O)c3ccc(C)cc3)o2)c1	-2	-3	9	-1	1	1	nt
CCCC(=O)Nc1ccc(C(=O)O)cc1NC(=O)CCC	11	5	-10	nt	72*	3	-2%
